EphB4 ephrin blk = EphB4-ephrin-B2 interaction antagonism; EphB4 LBD / TNYL-RAW-Alexa532 peptide, fluorescence polarization; inhibition, % at 7 µM; P54760; 97,000 compounds, 0.15% hits; AID 720;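 active = inhibition above the screen-wide mean inhibition plus 3 SD, cut at about 15% in these data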
GALR2 agonist = GALR2 (human) receptor agonism; GALR2-expressing cells, agonist activation read-out; 140,000 compounds, 0.48% hits; O43603; activation, % (no concentration beside the values); in the data active = activation above about 5%, passing the limit was not always enough
Target sequence (O43603 whole entry, looked up): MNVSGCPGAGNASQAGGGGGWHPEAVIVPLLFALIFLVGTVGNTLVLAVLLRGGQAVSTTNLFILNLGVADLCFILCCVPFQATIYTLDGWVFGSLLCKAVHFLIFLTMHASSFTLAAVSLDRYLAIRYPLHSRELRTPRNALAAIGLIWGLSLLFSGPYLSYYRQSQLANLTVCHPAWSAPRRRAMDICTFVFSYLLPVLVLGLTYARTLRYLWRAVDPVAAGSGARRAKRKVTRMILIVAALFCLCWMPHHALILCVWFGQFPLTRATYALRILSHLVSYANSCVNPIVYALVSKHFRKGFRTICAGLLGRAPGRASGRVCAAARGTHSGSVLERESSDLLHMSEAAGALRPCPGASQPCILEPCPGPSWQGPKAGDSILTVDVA
Rev-RRE block = HIV Rev-RRE protein-RNA interaction inhibition; AID 704; 97,000 compounds, 0.79% hits; P05866; Rev peptide-RRE RNA binding, FRET; inhibition, % at 8 µM;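 active = inhibition above the screen-wide mean plus 3 SD, cut at about 35% in these data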
Target sequence (P05866 whole entry, looked up): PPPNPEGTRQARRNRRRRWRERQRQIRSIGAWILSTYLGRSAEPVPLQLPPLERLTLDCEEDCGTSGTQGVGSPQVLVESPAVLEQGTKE
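Test system: Cy5-tagged RRE RNA duplex with fluorescein-tagged Rev peptide; Probe or stimulus: labelled Rev peptide; Schedule: 5 min preincubation and 15 min binding, 25 °C; Signal: FRET fluorescence readout; Evaluation: % inhibition from 671/540 nm acceptor-to-donor ratio, scaled between controls; Control set: DMSO and neomycin B.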
S1P2 blocker = blocks the human S1P2 receptor | AID 736 | 97,000 compounds, 0.21% hits | O95136 | inhibition, % at 5 µM | cell-based S1P2 antagonist assay, inhibition at 5 uM; in the data active = inhibition above about 45%;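 note: CRE beta-lactamase reporter cells expressing human S1P2 stimulated with S1P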
GALR2 blocker = GALR2 (human) receptor antagonism; O43603; GALR2-expressing cells, antagonist mode; inhibition, % at 4 µM; 140,000 compounds, 0.39% hits; in the data active = inhibition above about 27%;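 note: cells stimulated with galanin 1-16 at roughly its EC80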
S1P2 agonist = agonists of human S1P2 receptor; activation, % at 4.5 µM; O95136; S1P2-expressing cell line, agonist reporter read-out; 97,000 compounds, 0.46% hits; AID 729; in the data active = activation above about 16%
A number is an active result; – = inactive; · = no result shown; [ ] = remark or other dose. Rows were chosen to be rich in hits. Some 1.8% of all compounds tested hit in one or more screens of this group.

SMILES | EphB4 ephrin blk | GALR2 agonist | Rev-RRE block | S1P2 blocker | GALR2 blocker | S1P2 agonist
COc1ccc(OCC(O)Cn2c(=N)n(Cc3ccccc3)c3ccccc32)cc1 (centres undefined) | – | – | – | – | 29.1 | –
O=C(Cn1cc([N+](=O)[O-])cn1)NCc1cc2ccccc2[nH]1 | · | – | · | · | – | ·
CCSc1ncc(/C=N/Nc2ccc([N+](=O)[O-])cc2)n1C | – | – | 66[fluorescence artefact?] | – | – | –
COc1ccc(NC(=O)C(CC(C)C)NC(=O)c2ccccc2C)cn1 (centres undefined) | – | – | – | – | – | –
COc1ccccc1OC(C)C(=O)Nc1nc(-c2ccc(S(=O)(=O)N3CCOCC3)cc2)cs1 (centres undefined) | – | – | – | – | – | –
CCOC(=O)C1C(C)=C(Nc2ccc(OC)cc2)C(=O)N1c1ccc(OC)cc1 (centres undefined) | · | – | · | · | – | ·
Cc1ccc(C2(C)NC(=O)N(CC(=O)c3ccc(Cl)s3)C2=O)cc1 (centres undefined) | · | – | · | · | – | ·
CCCC(=O)NCCc1nc2cc([N+](=O)[O-])ccc2n1C | · | – | · | · | – | ·
Cc1ccc(C2(C)NC(=O)N(CC(=O)NCCC3=CCCCC3)C2=O)cc1 (centres undefined) | – | – | – | – | – | –
COc1ccc(C(=O)Nc2sc3c(c2C(=O)NCc2ccco2)CCCC3)cc1OC | – | – | – | – | – | –
CCCC1C2CN(C(C)C)CC=C2C(C#N)=C(N)C1(C#N)C#N (centres undefined) | – | – | 70 | – | – | –
COc1ccc(N2CC(NC(=O)NCC(C)C)CC2=O)cc1 (centres undefined) | · | – | · | · | – | ·
CCOc1cc(/C=C2/NC(=S)NC2=O)ccc1OCc1ccc([N+](=O)[O-])cc1 | – | – | – | – | – | –
CCc1ccc(/C=C2\CN(CC)Cc3c2nc2ccccc2c3C(=O)O)cc1 | – | – | 40 | – | – | –
CCN(CC)C(=O)NC1CC(=O)N(c2ccc(OC)cc2)C1 (centres undefined) | · | – | · | · | – | ·
c1ccc(OCCSc2nnnn2-c2ccccc2)cc1 | – | – | – | – | – | 61.8
Cc1ccccc1-n1nc(C(=O)c2cccs2)cc(-c2nc3ccccc3[nH]2)c1=N | – | – | – | – | – | 24.3
COC(=O)Nc1ccc(S(=O)(=O)N2CCCC(C(=O)NC3CCS(=O)(=O)C3)C2)cc1 (centres undefined) | · | – | · | · | – | ·
OCCCc1nc2n(n1)C(c1ccccc1)C=C(c1ccccc1)N2 (centres undefined) | – | – | – | – | – | –
CCCC(=O)OCCNc1cc(Sc2nccn2C)c2nonc2c1[N+](=O)[O-] | · | 6.2 | · | · | – | ·
COC(=O)C1=CN(C)C=C(C(=O)OC)C1c1ccccc1Cl | – | 16.0 | – | – | – | 22.9
O=C(c1nc2n(n1)C(c1ccc(Cl)cc1)C=C(c1ccccc1)N2)N1CCOCC1 (centres undefined) | – | – | 118[fluorescence artefact?] | – | – | –
Cc1ccc(N=Cc2sc(O)c3ccccc23)c(C)c1 | – | – | 93[fluorescence artefact?] | – | – | –
Cc1nnc(N2C(=O)C(O)=C(C(=O)c3ccco3)C2c2ccc(C(C)(C)C)cc2)s1 (centres undefined) | – | – | 92[fluorescence artefact?] | – | – | –
O=C(CSc1n[nH]c(-c2ccco2)n1)Nc1sc2c(c1C(=O)Nc1ccccc1)CCCC2 | – | – | – | – | – | –
SMILES | EphB4 ephrin blk | GALR2 agonist | Rev-RRE block | S1P2 blocker | GALR2 blocker | S1P2 agonist
Cc1ccc(S(=O)(=O)Nc2c(C)[nH]c(=O)[nH]c2=O)cc1C | · | 5.9 | · | · | – | ·
NC1=NC(=O)/C(=C/c2cn(Cc3ccccc3)c3ccccc23)S1 | · | 5.3 | · | · | – | ·
COc1ccc(C(=O)c2sc3nc(-c4ccc(OC)cc4)ccc3c2N)cc1 | · | – | · | · | – | ·
CC(C)CCNC(=O)CN(CC1CCCO1)C(=O)CCC(=O)Nc1ccccn1 (centres undefined) | – | – | – | – | – | –
CCCOc1ccccc1C1C(C(=O)OC)=CN(C(C)C)C=C1C(=O)OC | – | 29.1 | – | – | – | 32.2
CC(/C=N/NC(=O)c1cc(-c2cccs2)[nH]n1)=C\c1ccccc1 | · | – | · | · | – | ·
c1coc(-c2nc(-c3ccco3)c(-c3ccco3)nc2-c2ccco2)c1 | 19 | – | – | – | – | –
Cc1nc(SCC(=O)Nc2ccccc2)c2oc3ccccc3c2n1 | – | – | – | – | – | 17
O=[N+]([O-])c1ccc(N/N=C\c2cccn2-c2ccccc2)nc1 | – | – | 41 | – | – | –
Cc1ccc(C(O)(C(=O)NNc2ccc3ccccc3n2)c2ccc(C)cc2)cc1 | · | – | · | · | – | ·
C=CCC(Nc1ccccc1)C12C=CC(O1)C(C(=O)OC)=C2C(=O)OC (centres undefined) | – | – | – | 64.7 | – | –
C/C=C(/C)C(=O)OC1c2c(ccc3ccc(=O)oc23)OC(C)(C)C1OC(C)=O (centres undefined) | – | – | – | – | – | 20
COc1ccc(N=C2NC(=O)S/C2=C\c2ccc(N(C)C)cc2)cc1 | – | – | 116.7[fluorescence artefact?] | – | – | –
Cc1ccc(C(=O)N2CCN(C3c4cccc5cccc(c45)C3NS(=O)(=O)c3ccccc3)CC2)cc1 (centres undefined) | – | – | – | – | – | –
Cc1cccc(-n2c(SCc3cc(=O)n4c(C)cccc4n3)nc3[nH]ncc3c2=O)c1 | – | – | – | – | – | 16.9
O=C1NC(=S)N/C1=C/c1cc([N+](=O)[O-])ccc1O | – | – | 111.4[fluorescence artefact?] | – | – | –
CCSc1ncc(/C=N/Nc2ccccc2)n1C | – | – | – | – | – | –
COc1ccc(-n2nc(C(=O)c3cccs3)cc(-c3nc4ccccc4[nH]3)c2=N)cc1 | – | – | – | – | – | 22.3
Cc1c(NC(=O)C(=O)/C=C(\O)c2ccc(Br)cc2)c(=O)n(-c2ccccc2)n1C | · | – | · | · | – | ·
COc1ccc(Cc2nc(C(=O)Nc3ccc(Cl)cc3)cs2)cc1 | – | – | – | – | – | –
CN(C)c1ccc(/C=c2\sc3nc(-c4ccccc4)nn3c2=O)cc1 | – | – | 75 | – | – | –
CC(C)Cn1c(N)c(C(=O)COC(=O)CC23CC4CC(CC(C4)C2)C3)c(=O)n(C)c1=O | – | – | – | 59 | – | –
CCn1cc(C(=O)NC(C)C23CC4CC(CC(C4)C2)C3)cn1 (centres undefined) | · | – | · | · | – | ·
Cc1ccc(S(=O)(=O)Nc2ccc3nc(C)sc3c2)cc1 | – | – | – | – | – | –
O=C(/C=C/c1cn(CC(O)CN2CCCCC2)c2ccccc12)c1cccs1 (centres undefined) | · | – | · | · | – | ·
SMILES | EphB4 ephrin blk | GALR2 agonist | Rev-RRE block | S1P2 blocker | GALR2 blocker | S1P2 agonist
CCCCOc1ccccc1C1C(C(=O)OC)=CN(CC)C=C1C(=O)OC | – | 15.7 | – | – | – | 24.0
O=C(NC(=S)Nc1ccc2c(c1)C(=O)c1ccccc1C2=O)c1ccc(F)cc1 | · | – | · | · | – | ·
O=C(NCc1ccccc1Cl)c1ccc(S(=O)(=O)Nc2cccc(C(F)(F)F)c2)cc1 | · | – | · | · | – | ·
CN1CCC2(CC1)C1CN(C)CC=C1C(C#N)=C(N)C2(C#N)C#N (centres undefined) | – | – | 74.0 | – | – | –
COc1ccc(C2C(C(C)=O)=C(C)N=c3s/c(=C\c4cc(C)n(C)c4C)c(=O)n32)c(OC)c1 (centres undefined) | – | – | 127.8[fluorescence artefact?] | – | – | –
COc1ccc(C2=CC(c3ccc(F)cc3)n3nnnc3N2)cc1 (centres undefined) | · | – | · | · | – | ·
COc1ccc(/C=N/c2oc(-c3ccccc3)cc2C#N)cc1OC | – | – | – | – | – | –
O=C(CSc1nc2ccccc2o1)N1CCN(S(=O)(=O)c2ccc3ccccc3c2)CC1 | · | – | · | · | – | ·

Compound activity as filed in PubChem.
